According to paper PMC6583925 (Journal of medicinal chemistry, 2019):

Experiments:
[1] = tested on: brain lyso-PS/PI and C20:4 PS content; details: mice; cited from earlier work
[2] = 30 mg/kg, cited from earlier work
serine hydrolases = test: selectivity by gel-based ABPP with FP-Rh in mouse brain proteome; assay type: biochemical; details: FP-Rh probe
Procedure, shortened: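 Mouse brain homogenised in DPBS and cleared at 1,400 × g. Membranes pelleted at 16,000 × g (45 min, 4 °C) and resuspended in DPBS; used at 1 mg/mL. Test compound pretreatment: (thio)ureas 20 min at room temperature, NHH-carbamates 45 min at 37 °C. FP-Rh labelling (1 μM final) 45 min at 37 °C. Readout: 10% SDS-PAGE, in-gel fluorescence, band intensities quantified.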

ABHD12 = molecular target: T1, ABHD12 (Homo sapiens, UniProt Q8N2K0); details: cited from earlier work
T1 sequence (Q8N2K0 1-398): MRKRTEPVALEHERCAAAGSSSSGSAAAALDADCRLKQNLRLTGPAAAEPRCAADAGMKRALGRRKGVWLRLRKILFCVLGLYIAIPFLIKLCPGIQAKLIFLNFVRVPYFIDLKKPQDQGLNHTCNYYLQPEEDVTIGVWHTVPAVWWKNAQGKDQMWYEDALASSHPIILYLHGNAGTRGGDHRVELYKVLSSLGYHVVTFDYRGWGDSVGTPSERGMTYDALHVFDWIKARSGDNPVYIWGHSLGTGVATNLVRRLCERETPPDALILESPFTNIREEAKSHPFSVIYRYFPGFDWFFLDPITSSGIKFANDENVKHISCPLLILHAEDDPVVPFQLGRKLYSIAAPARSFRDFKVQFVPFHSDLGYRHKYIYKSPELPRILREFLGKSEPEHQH

THP-1 macrophages = test: cytokine measurements in M1-polarized THP-1 macrophages; assay type: cell-based, human; details: M1 stage THP-1 macrophages; DO264 0.1, 0.5, 1 μM, DO271 1 μM; 6 and 24 h
[3] = mice, four weeks of inhibitor treatment; cited from earlier work
[4] = tested on: lymphocytic choriomeningitis virus (LCMV) clone 13; details: mice; cited from earlier work
[5] = tested on: broader panel of cell lines; test: cell viability assay; assay type: cell-based; details: all cell lines, 72 h
THP1 cells = test: cell viability assay; assay type: cell-based, human; details: 72 h, CellTiter-Glo
Procedure, shortened: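 THP-1 cells maintained in RPMI 1640 with 10% heat-inactivated FBS and 0.05 mM 2-mercaptoethanol at 2×105 to 1×10^6 cells/ml. Seeded at 3,000 cells per well; test compound added after 24 h at final 0.1 to 10 μM. After 72 h incubation, viability was read by CellTiter-Glo luminescence and normalized to vehicle-treated controls.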

Q: Which results are given for `FC(F)(F)Oc1ccc(Oc2ccnc(N3CCC(NC(=S)Nc4cccnc4)CC3)c2Cl)c(Cl)c1` [DO264]?
A: brain lyso-PS/PI and C20:4 PS content [1]: substantial elevations; toxicity in mice ([2]; treatment for several weeks): without overt signs of toxicity; total exposure levels in the periphery and brain ([2]; mice, p.o. or i.p. dosing): 3 to 9 µM; selectivity / off-targets among serine hydrolases (serine hydrolases): excellent selectivity over other serine hydrolases; concentration giving full engagement of ABHD12 (ABHD12): 1 µM; CCL3 level (THP-1 macrophages): elevated; CCL4 level (THP-1 macrophages): elevated; IL-1β level (THP-1 macrophages): concentration-dependent increases; TNF-α level (THP-1 macrophages): concentration-dependent increases; auditory defects [3]: did not exhibit the auditory defects observed in ABHD12–/– mice; immunological responses to LCMV clone 13 infection [4]: heightened immunological responses; cytotoxicity at 1 μM [5]: without displaying cytotoxicity; concentration that impaired the viability of THP1 cells (THP1 cells): ≥ 5 µM
